Assay [1] deals with endogenous PCDH10/WRC interaction. Kind of assay: Co-immunoprecipitation of WRC. The assay is classed as binding. As to conditions: 5 mM WIRS peptide, anti-WAVE1, mouse brain lysate, n = 7, p = 0.00003, Fig. 6B.
The next assay deals with endogenous WRC. Kind of assay: GST-PCDH10 CT pull-down of endogenous WRC from mouse brain lysate. The following applies: 100 μM WIRS peptide, Fig. 6A. The format is binding. In outline:
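Immobilized GST-PCDH10 cytoplasmic tail was incubated with mouse brain lysate on glutathione affinity beads. Competitor was buffer or 100 μM WIRS peptide, either wild type or T8A/F9A mutant. Beads were washed and bound proteins eluted with reduced glutathione. Retained endogenous WRC was detected by Western blot.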

The next assay concerns WRC / Arp2/3 complex. Kind of assay: Arp2/3-mediated pyrene-actin assembly assay. The format is biochemical. The following applies: minimal WIRS peptide; 100 nM WRC217, Fig. 5A.
In assay [2] the test system is 2MBP-ΔWRC / GST-hPCDH10 CT interaction. Kind of assay: Competition of 2MBP-ΔWRC pull-down of PCDH10 CT. The format is binding, human. As to conditions: Fig. 1D. In outline:
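Immobilized 2MBP-ΔWRC bait was mixed on affinity beads with a 5- to 10-fold excess of GST-tagged PCDH10 cytoplasmic tail prey, with wild-type WIRS peptide or T8A/F9A mutant peptide as competitor. After incubation and washing, bound proteins were eluted with maltose.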

A further assay relates to WRC (2MBP-ΔWRC). Kind of assay: MBP pull-down by immobilized 2MBP-ΔWRC. The assay is classed as binding, human. As to conditions: data not shown. In outline:
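Bait was immobilized 2MBP-ΔWRC, either wild type or the AW form (R106A/G110W in Abi2). It was mixed on affinity beads with a 5- to 10-fold excess of GST-tagged receptor cytoplasmic tails, purified by glutathione affinity chromatography with or without ion exchange and size exclusion. Beads were incubated and washed, then eluted with maltose. Retained proteins were seen on Coomassie-stained gels.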

A further assay concerns WRC. As to conditions: ref Nakao et al., 2008, Tai et al., 2010 (PCDH10, PCDH19), Bernadskaya et al., 2012, Stavoe et al., 2012 (DCC), 2012 (ROBO1), Karpushev et al., 2011 (ENaC); cited from earlier work.

Take “WIRS peptide: peptide containing the conserved sequence RSFSTFGKE of PCDH10 (WRC interacting receptor sequence)”: the “Effect on co-immunoprecipitation of PCDH10 with WRC” value in assay [1] was “weakened”. For the same substance, in the assay with endogenous WRC, the “Blocking of GST-PCDH10 CT pull-down of endogenous WRC” value is on record as “completely blocked the interaction”. For the same substance, in the assay on WRC / Arp2/3 complex, the “Effect on Rac1 stimulation of WRC activity” value is recorded as “had no effect on Rac1 stimulation”. For the same substance, the “Blocking of PCDH10 CT binding to 2MBP-ΔWRC” value in assay [2] is on record as “blocked this interaction”.

As to “FAT2: protocadherin FAT2, WIRS motif only found in human, mouse and chicken”, in the assay with WRC (2MBP-ΔWRC), the “Binding to WRC in vitro using its WIRS motif” value is listed as “binds the WRC in vitro using its WIRS motif”.

DCC: netrin receptor: the “Previously shown interaction with the WRC, biochemical or genetic” value in the assay on WRC was “previously shown to interact with the WRC biochemically or genetically”.

(Values after paper PMC4059610 (Cell, 2014).)
